Reference: ChEMBL document CHEMBL6177924, “Synthesis and antifungal evaluation of new azole derivatives containing 1,2,3-triazole” (RSC Med Chem, 2025)
Calls of active or inactive are those of the source. No cut-off for these calls is given here.

Legend:
Candida albicans [1] = test: Antifungal activity against Candida albicans assessed as increase in yeast fungal cells at 0.27 to 1.06 microg/ml measured after 4 to 8 hrs by inverted microscopic analysis; type: functional, organism-based; settings: dose 0.27-1.06 µg/ml, time 4-8 hrs
Summary of the method: (§1)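 Hyphae were induced in SD+10% FBS or in Spider medium. Log-phase cells at 1×10^5 CFU/mL final, 1 mL per well in 24-well plates, 3 wells per group. Drug at 0.27, 0.53 or 1.06 µg/mL, fluconazole, or no-drug control. Incubated at 30 °C; hyphal formation observed and photographed by inverted microscope at 4 h and 8 h.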

Candida albicans [2] = test: Antibiofilm activity in Candida albicans SC5314 assessed as appearance of fungal cells in pseudomycelial shape with few mycelia measured after 24 hrs by inverted microscopic analysis; type: functional, organism-based; settings: dose 0.27-1.06 µg/ml
Summary of the method: (§2)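 Log-phase C. albicans in RPMI1640+10% FBS at 1×10^5 CFU/mL allowed to adhere in 24-well plates for 90 min at 30 °C; unattached medium removed. 1 mL medium with drug (0.27, 0.53, 1.06 µg/mL) or without drug added; 24 h at 30 °C. Biofilm stained with crystal violet 30 min, washed 3× with PBS, viewed by inverted microscope.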

Cell membrane = test: Induction of cell membrane permeability in Candida albicans assessed as increase in red fluorescence incubated for 16 to 24 hrs by PI staining based fluorescence microscopic analysis; type: subcellular; settings: time 16-24 hrs
Summary of the method: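 C. albicans at 1×10^5 CFU/mL in SDB grown with drug (0.27, 0.53, 1.06 µg/mL), fluconazole or no drug at 30 °C, 150 r/min, for 16-24 h. Cells washed and resuspended in PBS at 2×10^6 CFU/mL. Stained with propidium iodide (final 5 µg/mL) 30 min at room temperature in the dark, then washed. Imaged by fluorescence microscopy and fluorescence intensity measured.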

Candida albicans [3] = test: Antibiofilm activity in Candida albicans SC5314 assessed as sparse distribution of fungal cells at 0.53 microg/ml measured after 24 hrs by inverted microscopic analysis; type: functional, organism-based; settings: dose 0.53 µg/ml; summary of the method: as §2
Candida albicans [4] = test: Antifungal activity against Candida albicans assessed as increase in pseudomycelial fungal cells with reduction in mycelial formation at 0.27 to 1.06 microg/ml measured after 8 hrs by inverted microscopic analysis; type: functional, organism-based; settings: dose 0.27-1.06 µg/ml; summary of the method: as §1
Candida albicans [5] = test: Induction of morphological changes in Candida albicans assessed as loose distribution of cytoplasm at 0.53 microg/ml incubated for 16 to 24 hrs by transmission electron microscopic analysis; type: functional, organism-based; settings: dose 0.53 µg/ml, time 16-24 hrs
Summary of the method: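 C. albicans at 5×10^5 CFU/mL in SDB shaken with drug (0.27, 0.53, 1.06 µg/mL), fluconazole or no drug at 30 °C, 150 r/min, for 16-24 h. Pellets washed with PBS and fixed in cold 3% paraformaldehyde/2.5% glutaraldehyde at 4 °C, then 1% OsO4. Dehydrated in acetone and embedded in Epon-812. 60-90 nm sections stained with uranyl acetate and lead citrate, imaged by TEM.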

Candida albicans [6] = test: Antifungal activity against Candida albicans assessed as reduction in invasion ability at 0.27 to 1.06 microg/ml measured after 4 to 8 hrs by inverted microscopic analysis; type: functional, organism-based; settings: dose 0.27-1.06 µg/ml, time 4-8 hrs; summary of the method: as §1
Candida albicans [7] = test: Antifungal activity against Candida albicans assessed as inhibition of mycelia formation at 0.53 microg/ml measured after 4 to 8 hrs by inverted microscopic analysis; type: functional, organism-based; settings: dose 0.53 µg/ml, time 4-8 hrs; summary of the method: as §1
Candida albicans [8] = test: Antifungal activity against Candida albicans assessed as inhibition of yeast state o mycelium state transformation at 0.27 to 1.06 microg/ml measured after 4 to 8 hrs by inverted microscopic analysis; type: functional, organism-based; settings: dose 0.27-1.06 µg/ml, time 4-8 hrs; summary of the method: as §1
Candida albicans [9] = test: Antifungal activity against Candida albicans assessed as inhibition of mycelia formation at 0.27 to 1.06 microg/ml measured after 4 to 8 hrs by inverted microscopic analysis; type: functional, organism-based; settings: dose 0.27-1.06 µg/ml, time 4-8 hrs; summary of the method: as §1
Candida albicans [10] = test: Antibiofilm activity in Candida albicans SC5314 assessed as appearance of pseudomycelial form of fungal cells at 0.27 microg/ml measured after 24 hrs by inverted microscopic analysis; type: functional, organism-based; settings: dose 0.27 µg/ml; summary of the method: as §2

Q: How did the Activity (Candida albicans [1]) turn out when `O=C(Cn1cc(COC(Cn2ccnc2)c2ccc(Cl)cc2Cl)nn1)c1ccc2ccccc2c1` (stereo unspecified) was run?
A: Its Activity is “Active”.

Q: And the Activity (Candida albicans [2])?
A: The Activity was “Dose-dependent-effect”.

Q: What about the Activity (Cell membrane) of the same molecule?
A: Its Activity is “Dose-dependent-effect”.

Q: What about the Activity (Candida albicans [3]) of the same molecule?
A: The Activity was “Active”.

Q: What about the Activity (Candida albicans [4]) of the same molecule?
A: The Activity was “Active”.

Q: And the Activity (Candida albicans [5])?
A: The Activity was “Active”.

Q: And the Activity (Candida albicans [6])?
A: Its Activity is “Active; Better Than That Of Fluconazole Group”.

Q: And the Activity (Candida albicans [7])?
A: The Activity was “Active; Better Than That Of Fluconazole Group”.

Q: And the Activity (Candida albicans [8])?
A: Its Activity is “Active; Better Than That Of Fluconazole Group”.

Q: What about the Activity (Candida albicans [9]) of the same molecule?
A: Its Activity is “Active”.

Q: What about the Activity (Candida albicans [10]) of the same molecule?
A: Its Activity is “Active”.
